Reference: ChEMBL document CHEMBL1151257, “Cytotoxic furanosesterterpenes from a marine sponge Psammocinia sp” (J Nat Prod, 2004)
In brackets after ≈: the same amount, converted by molar mass.

Experiments:
[1] = system: A549; assay: Cytotoxicity against human A549 cells; type: functional; settings: read-out: ED50 (the source's name)
[2] = system: SK-OV-3; assay: Cytotoxicity against human SKOV3 cells; type: functional; settings: read-out: ED50 (the source's name)
[3] = system: SK-MEL-2; assay: Cytotoxicity against human SK-MEL-2 cells; type: functional; settings: read-out: ED50 (the source's name)
[4] = system: XF498; assay: Cytotoxicity against human XF498 cells; type: functional; settings: read-out: ED50 (the source's name)
[5] = system: HCT-15; assay: Cytotoxicity against human HCT15 cells; type: functional; settings: read-out: ED50 (the source's name)
[6] = system: Simian virus 40; assay: Inhibition of SV40 DNA replication in human HeLa cells at 125 uM; type: functional; settings: Betapolyomavirus macacae
Procedure, shortened: (§1)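 SV40 DNA replication reaction run at 37 °C for 2 h; replication quantified as acid-insoluble radioactivity.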

[7] = Inhibition of DNA polymerase alpha
Procedure, shortened: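 DNA polymerase α reaction incubated at 37 °C for 30 min; activity read as acid-insoluble radioactivity.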

[8] = system: Simian virus 40; assay: Inhibition of SV 40 DNA replication in human HeLa cells at 250 uM; type: functional; settings: Betapolyomavirus macacae; procedure, shortened: as §1
[9] = system: Simian virus 40; assay: Inhibition of SV 40 DNA replication in human HeLa cells at 500 uM; type: functional; settings: Betapolyomavirus macacae; procedure, shortened: as §1

SMILES | EC50 [1] | EC50 [2] | EC50 [3] | EC50 [4] | EC50 [5] | inhibition at 125 µM [6] | IC50 [7] | inhibition at 250 µM [8] | inhibition at 500 µM [9]
CC1=C(O)/C(=C/[C@H](C)CC/C=C(/C)CCC/C(C)=C\CCc2ccoc2)OC1=O | > 30 µg/mL | 14.1 µg/mL (≈ 35.4 µM) | 14.4 µg/mL (≈ 36.1 µM) | 20.3 µg/mL (≈ 50.9 µM) | 16 µg/mL (≈ 40.1 µM) |  |  |  | 
CC1=C/C(=C/[C@H](C)CCC(=O)C(C)CCC/C(C)=C/CCc2ccoc2)OC1=O (some centres undefined) [PSAMMOCININ A2] | 7.5 µg/mL (≈ 18.8 µM) | 12.3 µg/mL (≈ 30.9 µM) | 4.8 µg/mL (≈ 12 µM) | 10.5 µg/mL (≈ 26.3 µM) | 11.7 µg/mL (≈ 29.4 µM) |  |  |  | 
CC1=C(O)[C@@H](C/C(C)=C/CCC(C)/C=C/C=C(\C)CCCc2ccoc2)OC1=O (some centres undefined) [PALINURIN] | 5.2 µg/mL (≈ 13 µM) | 10.2 µg/mL (≈ 25.6 µM) | 4.4 µg/mL (≈ 11 µM) | 5.1 µg/mL (≈ 12.8 µM) | 5.4 µg/mL (≈ 13.5 µM) |  |  |  | 
CC1=C/C(=C/[C@H](C)CCC(=O)/C(C)=C/CC/C(C)=C/CCc2ccoc2)OC1=O [PSAMMOCININ A1] | > 30 µg/mL | > 30 µg/mL | 7.5 µg/mL (≈ 18.9 µM) | 28.1 µg/mL (≈ 70.9 µM) | 20.5 µg/mL (≈ 51.7 µM) |  |  |  | 
CC1=C(O)[C@@H](C/C(C)=C/C=C/C(C)CCC/C(C)=C/CCc2ccoc2)OC1=O (some centres undefined) [ISOPALINURIN] | > 30 µg/mL | 16.5 µg/mL (≈ 41.4 µM) | 10.7 µg/mL (≈ 26.8 µM) | 10 µg/mL (≈ 25.1 µM) | > 30 µg/mL |  |  |  | 
COC1C=C(CC/C=C(\C)CC/C=C(\C)CCCC(C)/C=C2\OC(=O)C(C)=C2O)C(OC)O1 (centres undefined) [PSAMMOCININ B] | 8.2 µg/mL (≈ 17.8 µM) | 12.6 µg/mL (≈ 27.4 µM) | 7.5 µg/mL (≈ 16.3 µM) | 7.8 µg/mL (≈ 16.9 µM) | 19.2 µg/mL (≈ 41.7 µM) |  |  |  | 
CC1=C(O)/C(=C/[C@H](C)CC/C=C(/C)CC/C=C(\C)CCCc2ccoc2)OC1=O | 10.5 µg/mL (≈ 26.3 µM) | 7.5 µg/mL (≈ 18.8 µM) | 5.8 µg/mL (≈ 14.6 µM) | 8.7 µg/mL (≈ 21.8 µM) | 11 µg/mL (≈ 27.6 µM) | 30% | 5 µM | 60% | 100%
CC1=C(O)/C(=C/[C@H](C)CCC/C(C)=C/CC/C(C)=C/CCc2ccoc2)OC1=O | 24.1 µg/mL (≈ 60.5 µM) | 18.6 µg/mL (≈ 46.7 µM) | 19 µg/mL (≈ 47.7 µM) | 22.1 µg/mL (≈ 55.5 µM) | 23.5 µg/mL (≈ 59 µM) |  |  |  | 
COc1cccc2c1C(=O)c1c(O)c3c(c(O)c1C2=O)C[C@@](O)(C(=O)CO)C[C@@H]3O[C@H]1C[C@H](N)[C@H](O)[C@H](C)O1 [DOXORUBICIN] | 0.03 µg/mL (≈ 0.0552 µM) | 0.15 µg/mL (≈ 0.276 µM) | 0.05 µg/mL (≈ 0.092 µM) | 0.15 µg/mL (≈ 0.276 µM) | 0.12 µg/mL (≈ 0.221 µM) |  |  |  | 
